Structures are written as SMILES. Active and inactive are the calls of the source. No cut-off for these calls is given here.

Here are results for 38 compounds from ChEMBL document CHEMBL1150358, “Substituted benzyl-pyrimidines targeting thymidine monophosphate kinase of Mycobacterium tuberculosis: synthesis and in vitro anti-mycobacterial activity” (Bioorg Med Chem, 2008).

Data set [1] has as its target T1, Thymidylate kinase (Mycobacterium tuberculosis, UniProt P9WKE1).
T1 sequence (P9WKE1 whole entry): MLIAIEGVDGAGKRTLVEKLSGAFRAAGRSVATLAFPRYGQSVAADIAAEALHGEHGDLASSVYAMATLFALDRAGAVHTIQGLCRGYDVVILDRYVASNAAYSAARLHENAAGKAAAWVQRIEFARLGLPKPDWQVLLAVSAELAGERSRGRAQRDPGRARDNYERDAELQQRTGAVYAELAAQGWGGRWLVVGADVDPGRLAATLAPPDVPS
The data set can be described thus: Inhibition of Mycobacterium tuberculosis recombinant TMPK.

Data set [2] deals with T2, Thymidylate kinase (Mycobacterium tuberculosis) (UniProt P9WKE1).
T2 sequence (whole entry): T1 sequence (P9WKE1 whole entry)
The data set can be described thus: Inhibition of Mycobacterium tuberculosis recombinant TMPK upto 2 mM.

The subject of data set [3] is Vero. Put plainly: Cytotoxicity against african green monkey Vero cells by MTT assay at 400 ug/ml after 72 hrs. Format: cell-based. Particulars: chlorocebus sabaeus. In outline:
(§1)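 Vero cells in DMEM with 10% fetal calf serum plus penicillin/streptomycin; seeded 6 × 10^3 cells/mL, exposed to compounds (range 5–400 µg/mL) 72 h at 37 °C, 5% CO2; MTT 7.5 mg/mL added 4 h, formazan dissolved in 10% SDS/0.01 M HCl, OD 550/570 nm; duplicate, untreated cells as control.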

Data set [4] has as its target T3, Thymidylate kinase (Homo sapiens, UniProt P23919).
T3 sequence (P23919 whole entry): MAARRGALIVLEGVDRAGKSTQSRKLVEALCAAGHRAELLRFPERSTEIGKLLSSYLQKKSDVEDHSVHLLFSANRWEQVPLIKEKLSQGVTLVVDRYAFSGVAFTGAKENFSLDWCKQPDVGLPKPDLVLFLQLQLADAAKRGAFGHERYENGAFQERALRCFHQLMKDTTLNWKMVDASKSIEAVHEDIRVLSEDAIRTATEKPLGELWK
The data set can be described thus: Inhibition of human TMPK.

Data set [5] in a line: Selectivity index, ratio of Ki for human TMPK to Ki for Mycobacterium tuberculosis recombinant TMPK. The procedure, abridged: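 Selectivity index computed as Ki human TMPK divided by Ki M. tuberculosis TMPK, each Ki from recombinant enzyme assays with ATP and dTMP, mean of three assays.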
Data set [6] has as its system Vero. The data set can be described thus: Cytotoxicity against african green monkey Vero cells by MTT assay at 100 ug/ml after 72 hrs. It is filed as cell-based. Particulars: chlorocebus sabaeus. In outline:
as §1

Data set [7] has as its target T2, Thymidylate kinase (Mycobacterium tuberculosis). The data set can be described thus: Inhibition of Mycobacterium tuberculosis recombinant TMPK upto 0.2 mM.
The target of data set [8] is T4, Thymidylate kinase (Homo sapiens) (UniProt P23919).
T4 sequence (whole entry): T3 sequence (P23919 whole entry)
Put plainly: Inhibition of human TMPK upto 2 mM.

In the case of `Cc1cn([C@@H]2O[C@H](CO)[C@@H](O)[C@H]2O)c(=O)n(Cc2ccccc2)c1=O`, on Thymidylate kinase [1], the Ki is 75 µM.

In the case of `Cc1cn(Cc2ccc(/C=C/C(=O)O)cc2)c(=O)[nH]c1=O`, in data set [2], the outcome was inactive. Moreover, the Activity result in the data set on Vero [3] is reported as “Non-toxic”.

For the compound `O=C(O)CCCc1ccc(Cn2cc(Br)c(=O)[nH]c2=O)cc1`, the Ki turned out to be 10 µM at Thymidylate kinase [1] and 293 µM on Thymidylate kinase [4]. In addition, the Ratio Ki in data set [5] worked out at 29. This compound gave an Activity in the data set with Vero [6] of 14%.

Regarding `CCCCCCc1ccc(Cn2cc(Br)c(=O)[nH]c2=O)cc1`, the result in data set [7] was inactive. For the same compound, the Activity entry in the data set with Vero [3] was “Non-toxic”.

For `O=C(O)CCCCCc1ccc(Cn2cc(Br)c(=O)[nH]c2=O)cc1`, the inhibition constant (Ki) is 34 µM at Thymidylate kinase [1] and 92 µM on Thymidylate kinase [4]. Besides, the Ratio Ki in data set [5] was 3. The Activity entry in the data set on Vero [3] is recorded as “Non-toxic”.

As for `Cc1cn(Cc2ccc(CCC(N)=O)cc2)c(=O)[nH]c1=O`, the inhibition constant Ki at Thymidylate kinase [1] was 89 µM. Further, the Activity result in the data set with Vero [3] is recorded as “Non-toxic”.

With `Cc1cn(Cc2ccc(/C=C/CC(=O)O)cc2)c(=O)[nH]c1=O`, on Thymidylate kinase [1], the inhibitory constant (Ki) is 39 µM. Besides, the Activity entry in the data set on Vero [3] is listed as “Non-toxic”.

On to `Cc1cn(Cc2ccc(CCCCCC(=O)O)cc2)c(=O)[nH]c1=O`, for which the inhibition constant Ki on Thymidylate kinase [1] amounted to 47 µM. Moreover, the Activity result in the data set on Vero [3] is “Non-toxic”.

Turning to `O=c1[nH]c(=O)n([C@H]2C[C@H](O)[C@@H](CO)O2)cc1Cl` [CHLORODEOXYURIDINE], the Ki on Thymidylate kinase [1] was 10 µM.

With `Cc1cn(Cc2ccc(CCCCC(N)=O)cc2)c(=O)[nH]c1=O`, at Thymidylate kinase [1], the inhibition constant Ki is 55 µM. In the data set with Vero [3], the Activity result is “Non-toxic”.

With `Cc1cn(Cc2ccc(CCCCCC(N)=O)cc2)c(=O)[nH]c1=O`, on Thymidylate kinase [1], the inhibition constant Ki was 26.5 µM. Also, in the data set with Vero [3], the Activity result is on record as “Non-toxic”.

Consider `O=C(O)CCCc1ccc(Cn2ccc(=O)[nH]c2=O)cc1`, for which the Ki at Thymidylate kinase [1] turned out to be 202 µM. For the same compound, in the data set with Vero [3], the Activity result is listed as “Non-toxic”.

For `O=C(O)CCCCCc1ccc(Cn2cc(Cl)c(=O)[nH]c2=O)cc1`, on Thymidylate kinase [1], the Ki was 23 µM. Also, in the data set on Vero [3], the Activity result is “Non-toxic”.

With `O=C(O)CCCCc1ccc(Cn2cc(Cl)c(=O)[nH]c2=O)cc1`, the results for the Ki on Thymidylate kinase [1] and on Thymidylate kinase [4] were 16 µM and 122 µM, respectively. The Ratio Ki in data set [5] worked out at 7.6. For the same compound, the Activity entry in the data set on Vero [3] is on record as “Non-toxic”.

On Thymidylate kinase [4], `O=C(O)CCCc1ccc(Cn2cc(Cl)c(=O)[nH]c2=O)cc1` returned an inhibition constant (Ki) of 790 µM. In data set [5], the Ratio Ki is 120. For the same compound, in the data set on Vero [3], the Activity entry is listed as “Non-toxic”.

As for `CCCCc1ccc(Cn2cc(Cl)c(=O)[nH]c2=O)cc1`, the result in data set [7] was inactive. The Activity result with Vero [3] is “Non-toxic”.

Take `NC(=O)CCCc1ccc(Cn2cc(Cl)c(=O)[nH]c2=O)cc1`: the Ki at Thymidylate kinase [1] came to 39 µM. In addition, the result in data set [8] was inactive. Also, the Activity in the data set on Vero [6] turned out to be 10%.

In the case of `NC(=O)CCCc1ccc(Cn2cc(Br)c(=O)[nH]c2=O)cc1`, at Thymidylate kinase [1], the inhibitory constant (Ki) is 39 µM. Also, in data set [8], the outcome was inactive. In the data set on Vero [3], the Activity result is recorded as “Non-toxic”.

Consider `NC(=O)CCCCCc1ccc(Cn2cc(Cl)c(=O)[nH]c2=O)cc1`, for which the Ki at Thymidylate kinase [1] was found to be 26 µM. Besides, in the data set on Vero [3], the Activity entry was “Non-toxic”.

For `NC(=O)CCCc1ccc(Cn2ccc(=O)[nH]c2=O)cc1`, the outcome in data set [2] was inactive. In addition, the Activity result with Vero [3] was “Non-toxic”.

As for `Cc1cn(Cc2ccc(C#CCCCC(=O)O)cc2)c(=O)[nH]c1=O`, at Thymidylate kinase [1], the inhibition constant (Ki) was found to be 96 µM. Besides, the Activity result in the data set with Vero [3] is listed as “Non-toxic”.

Consider `NC(=O)CCCCCc1ccc(Cn2cc(Br)c(=O)[nH]c2=O)cc1`, for which, at Thymidylate kinase [1], the Ki is 19.5 µM. In the data set on Vero [3], the Activity result is given as “Non-toxic”.

Take `Cc1cn(Cc2ccc(CCCCO)cc2)c(=O)[nH]c1=O`: on Thymidylate kinase [1], the inhibition constant (Ki) came to 51 µM. Further, in the data set on Vero [3], the Activity result is “Non-toxic”.

For the compound `O=c1[nH]c(=O)n([C@H]2C[C@H](O)[C@@H](CO)O2)cc1Br` [BROXURIDINE], the Ki at Thymidylate kinase [1] came out at 5 µM; on Thymidylate kinase [4] it was 214 µM. For the same compound, the Ratio Ki in data set [5] came to 43. In the data set on Vero [3], the Activity entry is on record as “Non-toxic”.

With `Cc1cn(Cc2ccc(Br)cc2)c(=O)[nH]c1=O`, the Activity result in the data set on Vero [3] is “Non-toxic”.

As for `COC(=O)CCCc1ccc(Cn2cc(Cl)c(=O)[nH]c2=O)cc1`, the Ki on Thymidylate kinase [1] was 59 µM. Besides, in the data set on Vero [3], the Activity result is recorded as “Non-toxic”.

With `Cc1cn([C@H]2C[C@H](O)[C@@H](CO)O2)c(=O)[nH]c1=O` [DOXRIBTIMINE], the Activity entry in the data set on Vero [3] was “Non-toxic”.

For the compound `O=C(O)CCCCc1ccc(Cn2cc(Br)c(=O)[nH]c2=O)cc1`, at Thymidylate kinase [1], the inhibitory constant (Ki) came out at 38 µM. The Activity result with Vero [3] is “Non-toxic”.

Turning to `CCCCc1ccc(Cn2cc(Br)c(=O)[nH]c2=O)cc1`, the outcome in data set [7] was inactive. Also, in the data set on Vero [3], the Activity entry is recorded as “Non-toxic”.

As for `COC(=O)CCCc1ccc(Cn2cc(Br)c(=O)[nH]c2=O)cc1`, the inhibition constant Ki on Thymidylate kinase [1] came to 52 µM. In addition, the Activity result in the data set with Vero [3] is on record as “Non-toxic”.

Turning to `Cc1cn(Cc2ccc(C#CCCO)cc2)c(=O)[nH]c1=O`, on Thymidylate kinase [1], the inhibitory constant (Ki) was found to be 70 µM. Besides, the Activity entry in the data set with Vero [3] is listed as “Non-toxic”.

In the case of `CCCCCCc1ccc(Cn2cc(Cl)c(=O)[nH]c2=O)cc1`, the outcome in data set [7] was inactive. For the same compound, in the data set on Vero [3], the Activity entry is listed as “Non-toxic”.

In the case of `Cc1cn(Cc2ccc(CCCC(N)=O)cc2)c(=O)[nH]c1=O`, the inhibitory constant (Ki) on Thymidylate kinase [1] worked out at 112 µM. Further, the Activity entry with Vero [3] is given as “Non-toxic”.

On to `NC(=O)CCCCc1ccc(Cn2cc(Br)c(=O)[nH]c2=O)cc1`, for which, at Thymidylate kinase [1], the inhibitory constant (Ki) was determined as 35 µM. For the same compound, in the data set on Vero [3], the Activity entry is “Non-toxic”.

On to `Cc1cn(Cc2ccc(/C=C/C(N)=O)cc2)c(=O)[nH]c1=O`, for which the Ki at Thymidylate kinase [1] came to 195 µM. Besides, the Activity entry with Vero [3] was “Non-toxic”.

Turning to `Cc1cn(Cc2ccc(CCC(=O)O)cc2)c(=O)[nH]c1=O`, the Ki at Thymidylate kinase [1] worked out at 55 µM. Moreover, the Activity entry with Vero [3] is on record as “Non-toxic”.

Consider `Cc1cn(Cc2ccc(CCCC(=O)O)cc2)c(=O)[nH]c1=O`, for which the inhibition constant (Ki) at Thymidylate kinase [1] was determined as 13 µM; on Thymidylate kinase [4], 252 µM. Further, the Ratio Ki in data set [5] stood at 19.

As to `Cc1cn(Cc2ccc(CCCCC(=O)O)cc2)c(=O)[nH]c1=O`, on Thymidylate kinase [1], the Ki came to 58 µM. Also, in the data set with Vero [3], the Activity entry was “Non-toxic”.
